# RBBP9 inhibitor = blocks human serine hydrolase RBBP9. O75884. recombinant RBBP9, FP-Rh probe fluorescence polarization. inhibition, % at 7.94 µM. hit rate 0.2% among 220,000. AID 1515;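 active = inhibition above the campaign mean of all tested compounds plus 3 SD, cut at about 14% in these data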;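 note: plate controls were DMSO wells with RBBP9 for no effect and wells lacking RBBP9 protein for full effect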
# Target sequence (O75884 whole entry, looked up): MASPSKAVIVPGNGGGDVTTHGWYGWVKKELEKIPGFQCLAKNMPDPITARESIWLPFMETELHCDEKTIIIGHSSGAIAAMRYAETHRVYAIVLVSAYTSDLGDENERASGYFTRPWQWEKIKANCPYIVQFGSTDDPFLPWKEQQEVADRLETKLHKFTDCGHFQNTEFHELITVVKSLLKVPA
#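 System: RBBP9 protein / Quantity: 2.5 µM RBBP9 dispensing solution, before mixing / Also added: Serine-hydrolase probe FP-Rh, 375 nM pre-mixing / Dosing: 7.94 µM single dose, 0.794% DMSO / Timing: enzyme-compound preincubation 30 min, then probe labeling 45 min, 25 °C / Signal: FP readout at 525/598 nm / Controls: DMSO-treated enzyme wells and wells lacking RBBP9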
# UBC13 inh = blocks human UBC13 polyubiquitin chain formation; TR-FRET; inhibition, % at 20 µM; hit rate 0.47% among 330,000; in the data active = inhibition above about 45%, passing the limit was not always enough; inconclusive = no clear call, values can overlap the other calls
# PREPL inhibitor = human PREPL enzyme inhibition. recombinant PREPL, fluorescence polarization activity-based probe. Q4J6C6. hit rate 0.68% among 320,000. AID 2751. inhibition, % at 5.96 µM; in the data active = inhibition above about 43%;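 note: 0% = enzyme with DMSO and 100% = wells lacking enzyme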
# Rin1 Abl inh = inhibitors of human Rin1-Abl protein interaction | TR-FRET Rin1/Abl binding, biochemical | inhibition, % at 7.35 µM | hit rate 0.4% among 360,000; in the data active = inhibition above about 5%, passing the limit was not always enough
# UBC9 SUMO inh = inhibitors of human SUMOylation (UBC9); HTRF SUMOylation assay, SAE1/SAE2 + UBC9, in vitro; P63279; inhibition, % at 35 µM; hit rate 0.36% among 290,000; in the data active = inhibition above about 50%, passing the limit was not always enough; inconclusive = no clear call, values can overlap the other calls
# Target sequence (P63279 whole entry, looked up): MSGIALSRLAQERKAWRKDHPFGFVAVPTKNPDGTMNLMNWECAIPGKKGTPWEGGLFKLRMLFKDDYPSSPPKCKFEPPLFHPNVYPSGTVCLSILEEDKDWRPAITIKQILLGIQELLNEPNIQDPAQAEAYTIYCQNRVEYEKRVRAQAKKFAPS
# ALR inh = human ALR oxidase inhibition via reduced H2O2 | P55789 | purified ALR, DTT oxidation, H2O2 HRP-luminol luminescence | inhibition, % (concentration not given with the values) | hit rate 3.8% among 290,000 | AID 485317;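 active = mean replicate inhibition above about 79%, with every replicate also reaching it, limit read from the data; inconclusive = only one of the two criteria met; inactive = mean below limit and not every replicate reaching it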
# Target sequence (P55789 whole entry, looked up): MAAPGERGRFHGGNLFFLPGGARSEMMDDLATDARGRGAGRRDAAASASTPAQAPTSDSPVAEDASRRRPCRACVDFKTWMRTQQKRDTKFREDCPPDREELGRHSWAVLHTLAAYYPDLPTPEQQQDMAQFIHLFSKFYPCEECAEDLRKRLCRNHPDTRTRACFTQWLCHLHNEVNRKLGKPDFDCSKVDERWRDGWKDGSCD
# An asterisk follows results filed as active; ? = inconclusive; . = no result given. This is a sample that favours compounds with a hit; in the whole collection about 4.3% have one here.
SMILES,RBBP9 inhibitor,UBC13 inh,PREPL inhibitor,Rin1 Abl inh,UBC9 SUMO inh,ALR inh
CCOC(=O)CN1C(=O)CC(c2ccccc2)C1=O (centres undefined),.,6,-1,-2,-4,0
CN(C)C1CCN(C(=O)c2cccc(OC3CCN(S(=O)(=O)N(C)C)CC3)c2)C1 (centres undefined),.,0,.,-1,-10,-22
O=C(Cc1cccc(NC(=O)C2CCN(S(=O)(=O)c3cccc([N+](=O)[O-])c3)CC2)c1)Nc1cccc(C(=O)N2CCCCC2)c1,.,.,.,-2,.,.
CCOC(=O)/C(C#N)=N/Nc1ccccc1OC,-7,-1,5,0,11,-2
CCNC(=O)CCS(=O)(=O)c1ccc2ccccc2c1,1,5,1,-2,17,99*
COc1ccc(N2CCN(C(=O)CCCCn3c(=O)[nH]c4ccsc4c3=O)CC2)cc1,-3,24,3,-5,3,83*
CCOC(=O)Cc1c(C)nc2c(-c3ccc(Cl)cc3)c[nH]n2c1=O,-7,8,-21,3,15,98*
Fc1ccc(-c2n[nH]c(=S)n2CC2CCCO2)cc1 (centres undefined),-2,1,12,-2,14,-1
CCCCc1ccc(-c2csc(/C(C#N)=C\c3ccco3)n2)cc1,-4,-3,-2,1,29,84*
CCCCn1c(NCc2ccc(OC)cc2O)nc2ccccc21,.,.,.,-4,.,.
FC(F)(F)C1=CC(c2ccc(Br)cc2)=NCCN1,-6,-2,15,0,17,100*
CCC(=O)Nc1ccc(NC(=O)c2cccc3c(Br)cccc23)cc1,.,-14,-4,-2,20,-8
Cc1sc2nc(CSC(C)C(=O)Nc3ccc(C#N)cc3)[nH]c(=O)c2c1C (centres undefined),.,-8,12,-1,.,98*
O=C(Nc1ccc(CN2CCOCC2)cc1)c1ccco1,.,5,-11,4,2,77*
O=C(Nc1cc(Cl)ccc1-n1cncn1)c1ccc([N+](=O)[O-])o1,.,-8,5,0,.,-56
O=C(Cn1c(=O)oc2cc(S(=O)(=O)N3CCCCCC3)ccc21)NC1CCCCC1,.,-12,-2,0,7,-3
O=C(O)c1cc(N/N=C/c2ccc3c(c2)OCCO3)ccc1Cl,-8,.,-1,1,-7,93*
O=c1oc2cc(Br)ccc2n1CSC1=NCCS1,2,3,-2,1,-10,99*
Cc1nc2ccc(S(=O)(=O)N(C)CC(=O)NCc3ccc(N(C)C)cc3)cc2s1,.,-2,-1,4,.,85*
Cc1ccc(S(=O)(=O)N2CCOCC2)cc1NC(=O)CSc1nc2ccccc2c(=O)n1Cc1ccccc1,2,-3,-9,3,-14,-7
CCN1C=C(Cc2ccc(F)cc2)C2=C(C1)C(c1ccc(F)cc1)C(C#N)=C(N)O2 (centres undefined),-12,-7,19,2,1,99*
CCN(CC)c1ccc(NC(=O)c2cccnc2)cc1,-10,-14,0,3,-3,99*
CN1CCCc2cc3c(C(F)(F)F)cc(=O)oc3nc21,1,12,0,1,62*,-7
CC1(C)Cc2c(sc3nc(=S)[nH]c(N)c23)CO1,.,-7,3,.,-5,-12
COc1cccc(CNC(=O)c2cc(S(=O)(=O)N3CCCC3)cn2C)c1,.,-11,-9,-3,4,-12
SMILES,RBBP9 inhibitor,UBC13 inh,PREPL inhibitor,Rin1 Abl inh,UBC9 SUMO inh,ALR inh
O=C(C1CCOCC1)N1CCCC(N2CCN(c3ccc(F)cc3)CC2)C1 (centres undefined),.,-9,12,1,.,94*
Cc1scc(-c2n[nH]c(=S)n2C(C)c2ccccc2)c1C (centres undefined),-2,9,7,-1,0,83*
O=C(CSCC(=O)OCn1nnc2ccccc2c1=O)Nc1ccc(Cl)cc1,-12,9,-26,-1,-23,98*
Cc1[nH]c(=O)[nH]c(=O)c1NC(=O)c1ccccc1[N+](=O)[O-],.,.,.,0,.,.
Cc1sc2nc(SCc3ccccc3)n(Cc3ccco3)c(=O)c2c1C,2,-2,15,3,0,3
CCC(=O)c1ccc(OCC(=O)OCC(=O)NCC2CCCO2)cc1 (centres undefined),.,-10,4,-2,-1,-5
COc1cc(NC(=O)CC(C)S(=O)(=O)c2ccc3c(c2)NC(=O)CO3)cc(OC)c1OC (centres undefined),.,-3,9,4,13,-9
CCCNC(=O)C1(C)CCN(Cc2ccc(-c3ccccc3)o2)C1 (centres undefined),.,.,.,-3,.,.
Cc1cc2c(=O)n(C)c(SCC(=O)Nc3cccc(O)c3)nc2s1,.,9,-5,0,-3,99*
Cc1ccc(NC(=O)c2cc(NC(=O)c3ccccc3C(=O)O)ccc2N2CCCCC2)cc1,0,-11,15,0,13,99*
CC(=O)N1CC23C=CC(CC2CC12CCCCCC2)O3 (centres undefined),2,-2,19,1,-4,0
COc1ccc(Nc2c3c(nc4ccc(C)cc24)CCC3)cc1,.,3,28,-5,6,.
NNC(=O)c1cc(-c2ccccc2)sc1N,4,18,39,-4,0,97*
O=C(NC1CC1)C1=C[C@H](c2ccc(Br)cc2)C[C@H](OCc2ccc(CO)cc2)O1,.,6,15,3,2,0
COc1cc(C(=S)N2CCCCC2)ccc1O,-6,-4,15,1,11,82*
Cc1nnc(C)n1/N=C/c1ccc2c(c1)OCCO2,7,7,-2,7,6,.
O=C(N/N=C/c1ccco1)c1cc(-c2cccs2)[nH]n1,-3,2,-4,1,-2,18
CCOC(=O)c1c(CN2CCN(C)CC2)n(-c2ccccc2)c2cc(Br)c(O)cc12,2,21,1,-1,16,79*
CN(C)S(=O)(=O)c1ccc(-c2cn3ccccc3n2)cc1,2,-1,0,-3,42,99*
CSCc1ccc(C(=O)NCc2ccc(C)cc2)cc1,-4,-1,4,-4,2,8
Cc1ccc(C)c(N(CC(=O)NC2CCCC2)C(=O)CCC(=O)Nc2cc(C)on2)c1,.,1,-5,3,4,-10
COc1cccc(C2C(C(=O)c3cc4ccccc4o3)=C(O)C(=O)N2c2cc(C)on2)c1 (centres undefined),.,-11,11,0,0,98*
Nc1ccc2nc(SCc3ccccc3F)sc2c1,-6,-5,12,-2,4,99*
CCN(CCNS(=O)(=O)c1ccc2[nH]c(=O)sc2c1)c1ccccc1,1,4,-16,-2,-10,98*
OCCN=Cc1c(O)[nH]c2ccccc12,-3,-4,9,-2,7,99*
CCCCCCCCCn1c2c(c(=N)c3c1CCC3)CCC2,6,31,35,2,18,-24

# High-throughput results: PubChem, several laboratories
